Experimental data from ChEMBL document CHEMBL4477177, “Antituberculosis Activity of a Naturally Occurring Flavonoid, Isorhamnetin” (J Nat Prod, 2016).

Tests used:
[1] = test system: Mycobacterium tuberculosis; assay: Antitubercular activity against Mycobacterium tuberculosis H37Rv ATCC 27294 incubated for 7 days by resazurin assay; format: functional; conditions: H37Rv ATCC 27294, 168 h
[2] = Lipophilicity, logP of the compound; format: physicochemical; conditions: octanol/water
[3] = biological target: Mitogen-activated protein kinase 3 (Homo sapiens) (UniProt P27361); assay: Binding affinity to human ERK1 expressed in Escherichia coli BL21 by fluorescence quenching based spectrofluorometric analysis
Mitogen-activated protein kinase 3 (Homo sapiens), sequence (P27361 whole entry): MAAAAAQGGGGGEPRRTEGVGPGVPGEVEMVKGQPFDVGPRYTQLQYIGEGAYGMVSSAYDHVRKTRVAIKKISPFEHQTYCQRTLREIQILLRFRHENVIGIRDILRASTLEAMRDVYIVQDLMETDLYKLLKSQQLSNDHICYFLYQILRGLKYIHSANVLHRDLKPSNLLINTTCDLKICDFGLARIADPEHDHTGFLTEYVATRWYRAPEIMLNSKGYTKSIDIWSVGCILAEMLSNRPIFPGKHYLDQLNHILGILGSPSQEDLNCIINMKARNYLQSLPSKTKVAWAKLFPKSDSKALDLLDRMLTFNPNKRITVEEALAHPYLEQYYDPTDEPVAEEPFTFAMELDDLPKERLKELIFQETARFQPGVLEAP
Summary of the method: (§1)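 C-terminally His6-tagged ERK1 or p38 MAPK expressed in E. coli and purified. Protein at 10 μM in 50 mM sodium phosphate, 100 mM NaCl, pH 8.0, titrated with ligand to 1:10 protein:ligand. Excitation 290 nm, emission 290–500 nm. Binding constant K derived from fluorescence quenching.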

[4] = biological target: MAP kinase p38 (Homo sapiens) (UniProt O15264+Q15759+Q16539+P53778); assay: Binding affinity to human C-terminally His-tagged p38 expressed in Escherichia coli BL21 by fluorescence quenching based spectrofluorometric analysis; summary of the method: as §1

`O=c1c(O)c(-c2ccc(O)c(O)c2)oc2cc(O)cc(O)c12` [QUERCETIN] gave an MIC [1] greater than 827 µM, a logP [2] of 1.63 and a K [3] of 5.62 ×10⁵ /M. It also gave a K [4] of 9.87 ×10⁵ /M.
